# Measurements as given in article PMC5159748 (Archives of biochemistry and biophysics, 2016).
# Experiments:
# [1] = biological target: T1, K346 (Drosophila kinesin-1 motor domain; apo-K346) (Drosophila melanogaster, UniProt P17210); test: stopped-flow FRET; type: binding
# T1 sequence (P17210 2-346): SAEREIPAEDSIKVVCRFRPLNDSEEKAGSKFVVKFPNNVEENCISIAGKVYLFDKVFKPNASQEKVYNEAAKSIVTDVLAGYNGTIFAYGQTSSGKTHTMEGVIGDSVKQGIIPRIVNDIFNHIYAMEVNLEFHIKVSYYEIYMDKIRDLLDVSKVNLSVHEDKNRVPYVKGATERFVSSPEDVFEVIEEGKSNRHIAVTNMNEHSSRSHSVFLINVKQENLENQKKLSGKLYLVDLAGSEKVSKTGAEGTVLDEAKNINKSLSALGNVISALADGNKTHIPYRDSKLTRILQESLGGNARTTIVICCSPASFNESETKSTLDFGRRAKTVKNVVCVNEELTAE
# Outline: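 Apo-K346 (Tev-cleaved, ADP-stripped) at 25 °C in A25 buffer (pH 6.9) with 50 mM KCl and glycerol as indicated. FRET from tyrosines to mdADP: excitation 280 nm, 418 nm long-pass emission. Association: stopped-flow mixing with ≥10-fold excess mdADP, kon = kobs/[mdADP]. Release: 0.84 μM E•mdADP chased with 400 μM MgATP, single-exponential fit. SD from ≥3 transients.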
# [2] = biological target: Microtubules prepared from porcine tubulin, stabilized with paclitaxel (porcine) (UniProt P02550); test: turbidity increase
Kd [1],Kd [2],Compound
2 nM,,CNc1ccccc1C(=O)O[C@H]1C[C@H](n2cnc3c(N)ncnc32)O[C@@H]1COP(=O)(O)OP(=O)(O)O [mdADP]
,1800 nM,"K346, monomeric Drosophila kinesin-1 motor domain (amino acids 2-346) (from UniProt P17210 2-346) (domain or fragment)"
